Experiments:
Type in all cases: functional
OVCAR-5 = assay: Growth inhibition of human OVCAR5 cells after 48 hrs by sulforhodamine B assay; conditions: OVCAR-5, 48 h
How it was run: (§1)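 NCI-60 panel cells grown in RPMI 1640 with 5% FBS and 2 mM L-glutamine, seeded at 5000–40,000 cells/well and preincubated 24 h. Five 10-fold dilutions (0.001–100 µM) from DMSO stocks were added for 48 h at 37 °C. Adherent cells were fixed with cold TCA (10% final) for 60 min at 4 °C, stained with 0.4% SRB, and read at 515 nm. GI50 was set where 100×(T−T0)/(C−T0)=50.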

[1] = Growth inhibition of human HCC2998 cells assessed as cell growth at 10 uM after 48 hrs by sulforhodamine B assay; conditions: HCC 2998, 48 h, read-out: Activity
How it was run: (§2)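 NCI-60 single-dose screen at 10 µM: cells in RPMI 1640 with 5% FBS, preincubated 24 h, then exposed 48 h at 37 °C. TCA fixation (16% final for suspension cells), SRB staining, absorbance 515 nm. Percent growth relative to time-zero and untreated control plates; negative values indicate cell kill.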

DU-145 = assay: Growth inhibition of human DU145 cells after 48 hrs by sulforhodamine B assay; conditions: DU-145, 48 h
How it was run: (§3)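 NCI-60 screen: cells in RPMI 1640 with 5% FBS and 2 mM glutamine, 5000–40,000 cells/well, preincubated 24 h. Five concentrations (10-fold dilutions; 100 to 0.001 µM) applied for 48 h at 37 °C. TCA fixation, SRB stain, absorbance at 515 nm. Time-zero plates included; GI50 where 100×(T−T0)/(C−T0)=50.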

K562 = assay: Growth inhibition of human K562 cells assessed as cell growth at 10 uM after 48 hrs by sulforhodamine B assay; conditions: K562, 48 h, read-out: Activity; how it was run: as §2
ACHN = assay: Growth inhibition of human ACHN cells after 48 hrs by sulforhodamine B assay; how it was run: as §3
A498 = assay: Growth inhibition of human A498 cells assessed as cell growth at 10 uM after 48 hrs by sulforhodamine B assay; conditions: A498, 48 h, read-out: Activity; how it was run: as §2
SF-268 = assay: Growth inhibition of human SF268 cells after 48 hrs by sulforhodamine B assay; conditions: SF-268, 48 h; how it was run: as §1
Malme-3M = assay: Growth inhibition of human MALME-3M cells assessed as cell growth at 10 uM after 48 hrs by sulforhodamine B assay; conditions: read-out: Activity
How it was run: (§4)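 Single-dose NCI-60 screen: adherent cells in RPMI 1640 with 5% FBS were exposed to 10 µM for 48 h at 37 °C after a 24 h preincubation. They were fixed in situ with cold TCA (10% final), stained with 0.4% SRB in 1% acetic acid, solubilized in 10 mM Tris base, and read at 515 nm. Percent growth was taken relative to time-zero and control plates.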

T47D [2] = assay: Growth inhibition of human T47D cells assessed as cell growth at 10 uM after 48 hrs by sulforhodamine B assay; conditions: read-out: Activity
How it was run: (§5)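 Single-dose NCI-60 test at 10 µM. Cells were grown in RPMI 1640 with 5% FBS and 2 mM L-glutamine, preincubated 24 h, with T0 plates TCA-fixed. Exposure was 48 h at 37 °C, 5% CO2. Cells were fixed with cold TCA (final 10%, 4 °C, 60 min), stained with SRB and read at 515 nm. Percent growth was taken relative to T0 and untreated control; negative values denote cell kill.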

SW-620 = assay: Growth inhibition of human SW620 cells assessed as cell growth at 10 uM after 48 hrs by sulforhodamine B assay; conditions: SW-620, 48 h, read-out: Activity; how it was run: as §5
PC-3 [3] = assay: Growth inhibition of human PC3 cells assessed as cell growth at 10 uM after 48 hrs by sulforhodamine B assay; conditions: PC-3, 48 h, read-out: Activity; how it was run: as §4
HCT-15 = assay: Growth inhibition of human HCT15 cells after 48 hrs by sulforhodamine B assay; conditions: HCT-15, 48 h; how it was run: as §3
[4] = Growth inhibition of human Hs 578T cells after 48 hrs by sulforhodamine B assay; how it was run: as §3
SNB-75 = assay: Growth inhibition of human SNB75 cells assessed as cell growth at 10 uM after 48 hrs by sulforhodamine B assay; conditions: SNB-75, 48 h, read-out: Activity; how it was run: as §5
CCRF-CEM = assay: Growth inhibition of human CCRF-CEM cells assessed as cell growth at 10 uM after 48 hrs by sulforhodamine B assay; conditions: read-out: Activity; how it was run: as §2
HL-60(TB) = assay: Growth inhibition of human HL-60(TB) cells assessed as cell growth at 10 uM after 48 hrs by sulforhodamine B assay; conditions: HL-60, 48 h, read-out: Activity
How it was run: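 NCI-60 single-dose screen run at 10 µM on HL-60(TB) suspension cells in RPMI 1640 with 5% FBS and 2 mM L-glutamine. Cells were preincubated for 24 h, with a time-zero plate fixed then. Exposure lasted 48 h at 37 °C. Settled cells were fixed with TCA (16% final), stained with SRB and read at 515 nm. Percent growth is relative to control and T0.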

U-251 = assay: Growth inhibition of human U251 cells after 48 hrs by sulforhodamine B assay; conditions: U-251, 48 h
How it was run: (§6)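 NCI-60 five-dose screen. Cells were grown in RPMI 1640 with 5% FBS and 2 mM L-glutamine, plated at 5000–40,000 cells/well and incubated 24 h before dosing, with T0 plates TCA-fixed. DMSO stocks were diluted to doses of […] and exposed 48 h at 37 °C, 5% CO2. Cells were fixed with cold TCA (final 10%, 60 min, 4 °C), stained with 0.4% SRB in 1% acetic acid for 10 min, solubilized in 10 mM trizma base and read at 515 nm. GI50 is where 100×(T−T0)/(C−T0)=50.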

OVCAR-4 = assay: Growth inhibition of human OVCAR4 cells assessed as cell growth at 10 uM after 48 hrs by sulforhodamine B assay; conditions: OVCAR-4, 48 h, read-out: Activity; how it was run: as §4
CAKI-1 = assay: Growth inhibition of human CAKI-1 cells assessed as cell growth at 10 uM after 48 hrs by sulforhodamine B assay; conditions: CAKI-1, 48 h, read-out: Activity; how it was run: as §2
PC-3 [5] = assay: Growth inhibition of human PC3 cells after 48 hrs by sulforhodamine B assay; conditions: PC-3, 48 h; how it was run: as §1
UACC-62 = assay: Growth inhibition of human UACC62 cells assessed as cell growth at 10 uM after 48 hrs by sulforhodamine B assay; conditions: UACC-62, 48 h, read-out: Activity; how it was run: as §5
[6] = Growth inhibition of human Hs 578T cells assessed as cell growth at 10 uM after 48 hrs by sulforhodamine B assay; conditions: read-out: Activity; how it was run: as §2
T47D [7] = assay: Growth inhibition of human T47D cells after 48 hrs by sulforhodamine B assay; how it was run: as §6
[8] = Growth inhibition of human NCI-ADR-RES cells assessed as cell growth at 10 uM after 48 hrs by sulforhodamine B assay; conditions: read-out: Activity; how it was run: as §4
OVCAR-3 = assay: Growth inhibition of human OVCAR3 cells after 48 hrs by sulforhodamine B assay; conditions: OVCAR-3, 48 h; how it was run: as §1

Row | Compound | GI50 (OVCAR-5) | growth at 10 µM [1] | GI50 (DU-145) | growth at 10 µM (K562) | GI50 (ACHN) | growth at 10 µM (A498) | GI50 (SF-268) | growth at 10 µM (Malme-3M) | growth at 10 µM (T47D [2]) | growth at 10 µM (SW-620) | growth at 10 µM (PC-3 [3]) | GI50 (HCT-15) | GI50 [4] | growth at 10 µM (SNB-75) | growth at 10 µM (CCRF-CEM) | growth at 10 µM (HL-60(TB)) | GI50 (U-251) | growth at 10 µM (OVCAR-4) | growth at 10 µM (CAKI-1) | GI50 (PC-3 [5]) | further results
1 | CC(C)=CCC/C(C)=C/CC/C(C)=C/CC[C@]1(C)CCc2c3c(c(C)c(C)c2O1)OCN(CCCCCO)C3 | 5.93 µM | 60.8% | 6.28 µM | -55.4% | 5.74 µM | 97.4% | 7.13 µM | 106% | 94.4% | -18.6% | 71.8% | 6.24 µM | 7.26 µM | 70% | 54.9% | 37.2% | 5.71 µM | 93.1% | 70% | 5.71 µM | growth at 10 µM (UACC-62): 99.2%; growth at 10 µM [6]: 97.3%; GI50 (T47D [7]): 6.17 µM; growth at 10 µM [8]: 82.5%; GI50 (OVCAR-3): 6.71 µM
2 | CC(C)=CCC/C(C)=C/CC/C(C)=C/CC[C@]1(C)CCc2c3c(cc(C)c2O1)OCN(CCCO)C3 | 1.77 µM | -82.9% | 1.9 µM | -33.4% | 1.75 µM | 106% | 2.04 µM | 110% | -22.1% | -92.1% | 50.8% | 1.97 µM | 2.03 µM | 33.9% | 28.6% | 15.3% | 1.72 µM | -46.5% | 60.4% | 1.63 µM | growth at 10 µM (UACC-62): 93%; growth at 10 µM [6]: -11.8%; GI50 (T47D [7]): 2.01 µM; growth at 10 µM [8]: -26.4%; GI50 (OVCAR-3): 2.11 µM

From ChEMBL document CHEMBL2380254, “Optimization of tocotrienols as antiproliferative and antimigratory leads” (Eur J Med Chem, 2013)
